Data as given in ChEMBL document CHEMBL1131244, “New alkenyldiarylmethanes with enhanced potencies as anti-HIV agents which act as non-nucleoside reverse transcriptase inhibitors” (J Med Chem, 1998).

How the values were obtained:
CCRF-CEM = assay: The compound is evaluated for the cytotoxic concentration for the mock-infected CEM cells; assay type: functional; details: Homo sapiens
Procedure, shortened: (§1)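 XTT cytoprotection assay in CEM-SS cells infected with HIV-1 RF, with uninfected cultures for cytotoxicity, in presence of fetal calf serum. Data as percent of uninfected drug-free control. EC50 is 50% protection from cytopathicity; CC50 is 50% cell death in uninfected cells; TI = CC50/EC50. Triplicates on each of two sister plates, plate EC50s averaged. Confirmed by supernatant RT and p24.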

CEM-SS [1] = assay: Inhibitory concentration for cytopathicity of HIV-1 in CEM-SS cells; assay type: functional, cell-based; details: Homo sapiens; procedure, shortened: as §1
[2] = target: T1, Human immunodeficiency virus type 1 reverse transcriptase (Human immunodeficiency virus 1, UniProt Q72547); assay: Inhibitory activity against human immunodeficiency virus (HIV) - 1 reverse transcriptase with rCdG as the template primer
Procedure, shortened: (§2)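 Reactions stopped with ice-cold 10% trichloroacetate, filtered through GF/C membrane, washed with ethanol, radiolabel counted by Cerenkov counting. AZTTP and nevirapine as positive controls; IC50 reported.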

CEM-SS [3] = assay: The compound is evaluated for the therapeutic index, which is the CC50 divided by the EC50.; assay type: functional; procedure, shortened: as §1
CEM-SS [4] = assay: Inhibitory concentration for cytopathicity of HIV-1 RF in CEM-SS cells; NA means there was no observed inhibition of HIV-1 cytopathicity up to the cytotoxic concentration in uninfected cells.; assay type: functional, cell-based; procedure, shortened: as §1
[5] = target: Human immunodeficiency virus type 1 integrase (Human immunodeficiency virus 1, UniProt Q7ZJM1); assay: The compound is evaluated for the inhibitory against HIV -1 integrase. NI refers to no inhibition.
Sequence of Human immunodeficiency virus type 1 integrase (Q7ZJM1 whole entry): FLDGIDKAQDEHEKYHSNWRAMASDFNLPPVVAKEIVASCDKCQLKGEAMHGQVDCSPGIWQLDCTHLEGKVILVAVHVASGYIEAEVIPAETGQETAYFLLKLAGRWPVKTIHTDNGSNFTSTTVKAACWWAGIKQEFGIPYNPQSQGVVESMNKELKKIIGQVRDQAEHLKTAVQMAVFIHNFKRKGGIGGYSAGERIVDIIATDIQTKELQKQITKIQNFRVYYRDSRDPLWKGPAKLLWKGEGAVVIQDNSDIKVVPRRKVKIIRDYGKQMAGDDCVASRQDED

[6] = target: Human immunodeficiency virus 1 nucleocapsid (Human immunodeficiency virus 1, UniProt Q76059); assay: Inhibition of HIV-1 Nucleocapsid protein p7 (no inhibition)
Sequence of Human immunodeficiency virus 1 nucleocapsid (Q76059 whole entry): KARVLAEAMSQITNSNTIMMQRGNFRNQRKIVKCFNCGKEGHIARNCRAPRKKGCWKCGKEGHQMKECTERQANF

[7] = target: Human immunodeficiency virus type 1 protease (Human immunodeficiency virus 1, UniProt Q72874); assay: The compound is evaluated for the inhibitory against HIV -1 protease, a 30% inhibition of HIV-1 protease was observed at a concentration of 100 uM
[8] = target: T1, Human immunodeficiency virus type 1 reverse transcriptase; assay: The compound is evaluated for the inhibitory against HIV -1 reverse transcriptase with rAdT as the template primer.; procedure, shortened: as §2
[9] = The compound is evaluated for the therapeutic index, which is the CC50 divided by the EC50; assay type: functional; procedure, shortened: as §1

| IC50 [2] | Compound | CC50 (CCRF-CEM) | EC50 (CEM-SS [1]) | TI (CEM-SS [3]) | EC50 (CEM-SS [4]) | IC50 [5] | IC50 [6] | IC50 [7] | IC50 [8] | TI [9] |
| --- | --- | --- | --- | --- | --- | --- | --- | --- | --- | --- |
| > 100 µM | CC1(C)OC(=O)c2cc(C(=CCCO)c3cc(Cl)c4c(c3)C(=O)OC(C)(C)O4)cc(Cl)c2O1 | 18.8 µM |  |  | Not Active |  |  |  |  |  |
| > 100 µM | COC(=O)c1cc(C(=CC(=O)OC(C)(C)C)c2cc(Cl)c(OC)c(C(=O)OC)c2)cc(Cl)c1OC | > 100 µM |  |  | Not Active |  |  |  |  |  |
| > 100 µM | CC1(C)OC(=O)c2cc(C(=CCCBr)c3cc(Cl)c4c(c3)C(=O)OC(C)(C)O4)cc(Cl)c2O1 | 176 µM |  |  | Not Active |  |  |  |  |  |
| > 100 µM | COC(=O)c1cc(C(=CCCCC(=O)O)c2cc(Cl)c(OC)c(C(=O)OC)c2)cc(Cl)c1OC | 100 µM |  |  | Not Active |  |  |  |  |  |
| > 100 µM | COC(=O)c1cc(C(=CC(=O)O)c2cc(Cl)c(OC)c(C(=O)OC)c2)cc(Cl)c1OC | 48 µM |  |  | Not Active |  |  |  |  |  |
| > 100 µM | COC(=O)c1cc(C(=CCCO)c2cc(Cl)c(OC)c(C(=O)OC)c2)cc(Cl)c1OC | 16.8 µM | 8.6 µM | 2 |  |  |  |  |  |  |
| > 100 µM | COc1c(Cl)cc(C(=CCCCC(=O)O)c2cc(Cl)c(OC)c(C(=O)O)c2)cc1C(=O)O | > 316 µM | 180 µM | 1.7 |  |  |  |  |  |  |

| Compound | IC50 [2] | CC50 (CCRF-CEM) | EC50 (CEM-SS [1]) | TI (CEM-SS [3]) | EC50 (CEM-SS [4]) | IC50 [5] | IC50 [6] | IC50 [7] | IC50 [8] | TI [9] |
| --- | --- | --- | --- | --- | --- | --- | --- | --- | --- | --- |
| COC(=O)c1cc(C(=CCCO)c2cc(Br)c(OC)c(C(=O)OC)c2)cc(Br)c1OC | 31.6 µM | > 316 µM | 6 µM | >52 |  |  |  |  |  |  |
| COC(=O)c1cc(C(=CCCN=[N+]=[N-])c2cc(Cl)c(OC)c(C(=O)OC)c2)cc(Cl)c1OC | 2 µM | 41.8 µM | 0.27 µM |  |  | No inhibition | Not Active | > 100 µM | 9.9 µM | 155 |
| COC(=O)c1cc(C(=CCCN)c2cc(Cl)c(OC)c(C(=O)OC)c2)cc(Cl)c1OC | 63 µM | 15 µM |  |  | Not Active |  |  |  |  |  |
| COC(=O)C=C(c1cc(Cl)c(OC)c(C(=O)OC)c1)c1cc(Cl)c(OC)c(C(=O)OC)c1 | 16 µM | 25 µM |  |  | Not Active |  |  |  |  |  |
